Laboratory results as given in ChEMBL document CHEMBL4406821, “Novel dual inhibitors targeting CDK4 and VEGFR2 synergistically suppressed cancer progression and angiogenesis” (Eur J Med Chem, 2019).
Active and inactive are the calls of the source. No cut-off for these calls is given here.

Experiments:
SiHa = test: Induction of apoptosis in human SiHa cells assessed as decrease in Rb phosphorylation incubated for 48 hrs by Western blot analysis; type: functional, cell-based
Summary of the method: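 Cancer cells were exposed to graded concentrations for 48 h, washed three times in PBS and lysed in RIPA buffer. Immunoblots were probed with anti-Rb, anti-phospho-Rb, anti-Ki67 and anti-Bcl-2, each at 1:1000. β-actin served as loading control.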

[1] = molecular target: NUAK family SNF1-like kinase 1 (Homo sapiens) (UniProt O60285); test: Inhibition of recombinant human ARK5 (2 to end residues) at 1 uM using KKKVSRSGLYRSP as substrate incubated for 40 mins in presence of [gamma-33P]-ATP by scintillation counting method relative to control
Chain of NUAK family SNF1-like kinase 1 (Homo sapiens) (O60285 whole entry): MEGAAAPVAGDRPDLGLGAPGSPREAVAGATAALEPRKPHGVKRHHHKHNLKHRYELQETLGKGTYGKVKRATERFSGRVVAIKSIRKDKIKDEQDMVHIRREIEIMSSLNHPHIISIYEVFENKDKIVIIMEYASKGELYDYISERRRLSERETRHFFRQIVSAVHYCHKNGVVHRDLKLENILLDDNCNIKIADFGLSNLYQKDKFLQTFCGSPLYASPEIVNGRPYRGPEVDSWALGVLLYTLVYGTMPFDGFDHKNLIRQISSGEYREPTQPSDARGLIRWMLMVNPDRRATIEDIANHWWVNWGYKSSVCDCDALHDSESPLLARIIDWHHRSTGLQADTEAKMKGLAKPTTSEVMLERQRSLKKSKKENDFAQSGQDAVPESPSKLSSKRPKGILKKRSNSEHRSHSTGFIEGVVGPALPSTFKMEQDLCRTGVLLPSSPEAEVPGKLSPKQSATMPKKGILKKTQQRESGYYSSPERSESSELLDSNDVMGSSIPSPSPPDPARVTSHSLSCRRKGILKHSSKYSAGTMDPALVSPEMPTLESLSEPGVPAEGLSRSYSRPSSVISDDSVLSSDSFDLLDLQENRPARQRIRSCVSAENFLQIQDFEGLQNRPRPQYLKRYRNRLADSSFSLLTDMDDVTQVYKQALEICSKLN
Summary of the method: (§1)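 Kinase panel profiling at 1 μM performed by Eurofins KinaseProfiler; percent inhibition reported as mean of two independent experiments.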

[2] = system: Tyrosine-protein kinase BTK (Homo sapiens), Q06187 [R28H]; test: Inhibition of recombinant full length human BTK R28H mutant at 1 uM using LSNLYHQGKFLQT as substrate incubated for 40 mins in presence of [gamma-33P]-ATP by scintillation counting method relative to control
Summary of the method: (§2)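 Tested at a single 1 uM in an outsourced commercial kinase-profiling panel, read as percent inhibition. Each value is the mean of two independent experiments.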

[3] = molecular target: Tyrosine-protein kinase CSK (Homo sapiens) (UniProt P41240); test: Inhibition of recombinant full length human CSK at 1 uM using poly(Glu, Tyr) 4:1 as substrate incubated for 40 mins in presence of [gamma-33P]-ATP by scintillation counting method relative to control; summary of the method: as §2
[4] = system: Epidermal growth factor receptor (Homo sapiens), P00533 [L858R]; test: Inhibition of recombinant human EGFR L858R mutant (696 to end residues) at 1 uM using poly(Glu, Tyr) 4:1 as substrate incubated for 40 mins in presence of [gamma-33P]-ATP by scintillation counting method relative to control; summary of the method: as §1
[5] = molecular target: Ephrin type-A receptor 7 (Homo sapiens) (UniProt Q15375); test: Inhibition of recombinant human EPhA7 (613 to 909 residues) at 1 uM using KTFCGTPEYLAPEVRREPRILSEEEQEMFRDFDYIADWC as substrate incubated for 40 mins in presence of [gamma-33P]-ATP by scintillation counting method relative to control
Chain of Ephrin type-A receptor 7 (Homo sapiens) (Q15375 28-998 limits assumed): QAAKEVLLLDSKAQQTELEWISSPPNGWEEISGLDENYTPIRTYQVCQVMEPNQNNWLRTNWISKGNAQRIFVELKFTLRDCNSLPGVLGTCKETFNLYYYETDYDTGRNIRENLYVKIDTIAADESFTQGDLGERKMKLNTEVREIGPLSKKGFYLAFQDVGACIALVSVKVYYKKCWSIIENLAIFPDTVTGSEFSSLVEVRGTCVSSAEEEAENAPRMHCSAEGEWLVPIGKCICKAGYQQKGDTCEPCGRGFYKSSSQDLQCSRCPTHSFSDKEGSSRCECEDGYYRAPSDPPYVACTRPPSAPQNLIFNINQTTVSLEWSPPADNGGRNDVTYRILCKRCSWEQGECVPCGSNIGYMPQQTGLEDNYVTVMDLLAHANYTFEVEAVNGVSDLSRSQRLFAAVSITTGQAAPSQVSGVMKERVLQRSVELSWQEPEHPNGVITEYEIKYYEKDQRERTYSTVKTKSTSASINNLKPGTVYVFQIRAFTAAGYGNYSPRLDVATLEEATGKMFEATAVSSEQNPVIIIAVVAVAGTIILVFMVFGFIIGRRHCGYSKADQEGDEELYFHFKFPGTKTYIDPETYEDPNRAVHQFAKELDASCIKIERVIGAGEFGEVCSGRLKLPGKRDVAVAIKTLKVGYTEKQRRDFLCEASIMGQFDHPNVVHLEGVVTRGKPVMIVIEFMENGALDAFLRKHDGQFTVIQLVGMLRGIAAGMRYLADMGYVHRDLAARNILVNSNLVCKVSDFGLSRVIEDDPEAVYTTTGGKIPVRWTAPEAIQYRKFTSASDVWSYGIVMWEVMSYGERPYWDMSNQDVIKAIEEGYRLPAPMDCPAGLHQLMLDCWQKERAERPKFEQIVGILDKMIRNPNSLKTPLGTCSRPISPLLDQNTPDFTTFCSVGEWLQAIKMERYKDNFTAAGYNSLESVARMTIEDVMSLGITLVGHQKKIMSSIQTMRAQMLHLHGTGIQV

[6] = molecular target: Inhibitor of nuclear factor kappa-B kinase subunit epsilon (Homo sapiens) (UniProt Q14164); test: Inhibition of recombinant human full length IKKepsilon at 1 uM using casein as substrate incubated for 40 mins in presence of [gamma-33P]-ATP by scintillation counting method relative to control
[7] = molecular target: Mitogen-activated protein kinase kinase kinase 3 (Homo sapiens) (UniProt Q99759); test: Inhibition of recombinant human full length MEKK3 at 1 uM using myelin basic protein as substrate incubated for 40 mins in presence of [gamma-33P]-ATP by scintillation counting method relative to control
Chain of Mitogen-activated protein kinase kinase kinase 3 (Homo sapiens) (Q99759 whole entry, the tested form may be a part): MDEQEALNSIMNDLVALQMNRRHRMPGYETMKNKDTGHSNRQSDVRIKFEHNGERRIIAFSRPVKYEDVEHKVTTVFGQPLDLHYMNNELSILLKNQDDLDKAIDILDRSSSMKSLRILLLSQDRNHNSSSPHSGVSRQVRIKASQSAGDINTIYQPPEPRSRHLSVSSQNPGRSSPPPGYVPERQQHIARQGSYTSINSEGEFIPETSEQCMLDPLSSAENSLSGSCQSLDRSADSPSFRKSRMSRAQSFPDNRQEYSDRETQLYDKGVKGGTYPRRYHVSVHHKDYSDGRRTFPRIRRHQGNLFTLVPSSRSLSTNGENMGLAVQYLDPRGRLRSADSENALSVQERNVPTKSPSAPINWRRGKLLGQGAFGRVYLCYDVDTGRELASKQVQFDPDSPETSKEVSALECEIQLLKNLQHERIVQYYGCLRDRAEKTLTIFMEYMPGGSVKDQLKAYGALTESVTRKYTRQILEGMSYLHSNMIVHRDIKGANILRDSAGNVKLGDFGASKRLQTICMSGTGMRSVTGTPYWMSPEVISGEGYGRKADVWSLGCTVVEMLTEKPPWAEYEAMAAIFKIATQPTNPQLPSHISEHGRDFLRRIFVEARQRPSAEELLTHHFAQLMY

[8] = molecular target: Serine/threonine-protein kinase MRCK alpha (Homo sapiens) (UniProt Q5VT25); test: Inhibition of recombinant human MRCKalpha (1 to 473 residues) at 1 uM using KKRNRTLTV as substrate incubated for 40 mins in presence of [gamma-33P]-ATP by scintillation counting method relative to control
[9] = molecular target: Serine/threonine-protein kinase NIM1 (Homo sapiens) (UniProt Q8IY84); test: Inhibition of recombinant human full length NIM1 at 1 uM using KKKVSRSGLYRSPSMPENLNRPR as substrate incubated for 40 mins in presence of [gamma-33P]-ATP by scintillation counting method relative to control
Chain of Serine/threonine-protein kinase NIM1 (Homo sapiens) (Q8IY84 whole entry): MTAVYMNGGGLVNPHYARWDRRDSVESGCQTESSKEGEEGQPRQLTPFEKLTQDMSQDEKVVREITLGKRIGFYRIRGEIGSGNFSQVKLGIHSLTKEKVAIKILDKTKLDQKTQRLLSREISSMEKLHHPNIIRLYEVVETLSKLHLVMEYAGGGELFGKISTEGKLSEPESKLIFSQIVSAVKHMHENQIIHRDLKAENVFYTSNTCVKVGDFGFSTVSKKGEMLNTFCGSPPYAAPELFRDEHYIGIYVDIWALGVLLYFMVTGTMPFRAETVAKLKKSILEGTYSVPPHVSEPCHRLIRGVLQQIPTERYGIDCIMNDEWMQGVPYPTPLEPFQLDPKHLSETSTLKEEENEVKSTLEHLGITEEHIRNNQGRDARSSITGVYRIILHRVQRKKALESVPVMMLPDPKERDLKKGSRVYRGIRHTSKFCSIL

[10] = molecular target: Serine/threonine-protein kinase PAK 4 (Homo sapiens) (UniProt O96013); test: Inhibition of recombinant human PAK4 (295 to end residues) at 1 uM using myelin basic protein as substrate incubated for 40 mins in presence of [gamma-33P]-ATP by scintillation counting method relative to control
Chain of Serine/threonine-protein kinase PAK 4 (Homo sapiens) (O96013 whole entry, looked up): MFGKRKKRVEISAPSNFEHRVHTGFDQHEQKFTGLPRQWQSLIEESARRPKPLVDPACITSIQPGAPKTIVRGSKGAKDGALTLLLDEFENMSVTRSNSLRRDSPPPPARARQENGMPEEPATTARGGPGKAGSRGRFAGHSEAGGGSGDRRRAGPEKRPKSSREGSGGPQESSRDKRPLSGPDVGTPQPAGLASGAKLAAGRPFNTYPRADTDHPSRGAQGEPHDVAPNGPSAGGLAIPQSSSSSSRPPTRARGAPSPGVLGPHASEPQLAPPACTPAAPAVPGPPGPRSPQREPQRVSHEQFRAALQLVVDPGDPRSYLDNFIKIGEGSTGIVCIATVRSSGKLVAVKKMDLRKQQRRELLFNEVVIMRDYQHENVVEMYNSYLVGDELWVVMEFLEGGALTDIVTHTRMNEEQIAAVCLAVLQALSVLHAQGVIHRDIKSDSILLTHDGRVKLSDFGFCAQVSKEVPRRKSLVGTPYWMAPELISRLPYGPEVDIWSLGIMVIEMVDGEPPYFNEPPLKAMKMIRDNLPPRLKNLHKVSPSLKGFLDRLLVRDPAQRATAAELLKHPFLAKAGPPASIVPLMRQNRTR

[11] = molecular target: cGMP-dependent protein kinase 1 (Homo sapiens) (UniProt Q13976); test: Inhibition of recombinant human full length PKG1beta at 1 uM using RRRLSFAEPG as substrate incubated for 40 mins in presence of [gamma-33P]-ATP by scintillation counting method relative to control
[12] = molecular target: Protein kinase C epsilon type (Homo sapiens) (UniProt Q02156); test: Inhibition of recombinant human PKCepsilon (2 to end residues) at 1 uM using ERMRPRKRQGSVRRRV as substrate incubated for 40 mins in presence of [gamma-33P]-ATP by scintillation counting method relative to control
Chain of Protein kinase C epsilon type (Homo sapiens) (Q02156 whole entry, the tested form may be a part): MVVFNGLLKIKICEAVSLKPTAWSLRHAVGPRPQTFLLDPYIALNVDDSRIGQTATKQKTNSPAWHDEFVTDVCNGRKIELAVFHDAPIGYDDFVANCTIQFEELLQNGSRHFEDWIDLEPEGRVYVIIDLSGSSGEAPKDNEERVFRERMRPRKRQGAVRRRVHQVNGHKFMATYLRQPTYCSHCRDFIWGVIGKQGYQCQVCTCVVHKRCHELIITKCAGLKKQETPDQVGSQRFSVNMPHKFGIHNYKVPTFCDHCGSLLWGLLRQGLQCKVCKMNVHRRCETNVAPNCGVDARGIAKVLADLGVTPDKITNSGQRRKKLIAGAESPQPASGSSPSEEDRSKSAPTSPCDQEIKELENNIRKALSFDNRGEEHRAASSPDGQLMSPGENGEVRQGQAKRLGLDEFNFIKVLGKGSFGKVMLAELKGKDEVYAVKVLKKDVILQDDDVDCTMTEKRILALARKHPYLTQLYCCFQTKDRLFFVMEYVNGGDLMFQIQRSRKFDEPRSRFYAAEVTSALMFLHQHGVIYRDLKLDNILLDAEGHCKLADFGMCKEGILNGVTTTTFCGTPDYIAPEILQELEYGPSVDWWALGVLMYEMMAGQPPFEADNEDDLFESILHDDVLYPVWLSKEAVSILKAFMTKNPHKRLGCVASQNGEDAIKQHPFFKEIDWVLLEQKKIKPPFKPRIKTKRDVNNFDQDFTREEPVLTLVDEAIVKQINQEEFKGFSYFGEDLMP

[13] = molecular target: Phosphatidylinositol 3-kinase C2 domain-containing subunit gamma (Homo sapiens) (UniProt O75747); test: Inhibition of recombinant human PI3KC2gamma (468 to 1203 residues) at 1 uM using phosphatidylinositol as substrate incubated for 40 mins in presence of [gamma-33P]-ATP by scintillation counting method relative to control
[14] = molecular target: PI3K p110 beta/p85 alpha (Homo sapiens) (UniProt P27986+P42338); test: Inhibition of recombinant human full length PI3K p110beta/p85alpha at 1 uM using phosphatidylinositol-4, 5-bisphosphate as substrate incubated for 40 mins in presence of [gamma-33P]-ATP by scintillation counting method relative to control; type: protein-complex assay
[15] = molecular target: Cyclin-dependent kinase 1/cyclin B1 (Homo sapiens, UniProt P06493); test: Inhibition of recombinant human full length CDK1/CyclinB using histone H1 as substrate incubated for 40 mins in presence of [gamma-33P]-ATP by scintillation counting method; type: protein-complex assay
Chain of Cyclin-dependent kinase 1/cyclin B1 (P06493 whole entry): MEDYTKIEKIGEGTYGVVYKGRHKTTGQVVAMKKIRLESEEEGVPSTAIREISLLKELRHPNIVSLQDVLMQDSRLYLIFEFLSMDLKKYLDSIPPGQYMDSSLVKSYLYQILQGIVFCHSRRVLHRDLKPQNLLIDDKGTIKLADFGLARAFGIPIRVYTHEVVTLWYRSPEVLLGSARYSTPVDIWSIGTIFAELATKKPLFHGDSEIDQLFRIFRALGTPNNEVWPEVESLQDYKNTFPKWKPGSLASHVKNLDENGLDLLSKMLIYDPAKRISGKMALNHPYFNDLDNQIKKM
Chain of Cyclin-dependent kinase 1/cyclin B1 (P14635 whole entry, further chain): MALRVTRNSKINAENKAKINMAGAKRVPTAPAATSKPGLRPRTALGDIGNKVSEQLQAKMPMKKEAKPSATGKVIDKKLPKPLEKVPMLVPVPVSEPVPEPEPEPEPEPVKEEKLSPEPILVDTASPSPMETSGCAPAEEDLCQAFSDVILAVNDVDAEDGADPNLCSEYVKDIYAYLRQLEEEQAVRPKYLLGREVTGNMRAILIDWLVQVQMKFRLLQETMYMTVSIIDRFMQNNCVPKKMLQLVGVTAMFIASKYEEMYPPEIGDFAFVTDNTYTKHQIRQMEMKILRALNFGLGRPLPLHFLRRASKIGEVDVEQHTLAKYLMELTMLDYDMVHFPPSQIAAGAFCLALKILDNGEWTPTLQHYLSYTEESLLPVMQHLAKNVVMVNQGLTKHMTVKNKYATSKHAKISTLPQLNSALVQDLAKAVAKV

[16] = system: PI3-kinase p110-alpha/p85-alpha (Homo sapiens), P27986+P42336 [H1047R]; test: Inhibition of recombinant human full length PI3K p110alpha/p85alpha H1047R mutant at 1 uM using phosphatidylinositol 4,5-bisphosphate as substrate incubated for 40 mins in presence of [gamma-33P]-ATP by scintillation counting method relative to control; type: protein-complex assay
[17] = system: PI3-kinase p110-alpha/p85-alpha (Homo sapiens), P27986+P42336 [E545K]; test: Inhibition of recombinant human full length PI3K p110alpha/p85alpha E545K mutant at 1 uM using phosphatidylinositol 4,5-bisphosphate as substrate incubated for 40 mins in presence of [gamma-33P]-ATP by scintillation counting method relative to control; type: protein-complex assay
[18] = Toxicity in BALB/c mouse assessed as effect on blood parameter by measuring hemoglobin content at 40 mg/kg, po administered once two days for 4 times by hematology analyzer; conditions: in vivo
[19] = Toxicity in BALB/c mouse assessed as effect on blood parameter by measuring lymphocytes content at 40 mg/kg, po administered once two days for 4 times by hematology analyzer; conditions: in vivo
T47D = test: Induction of apoptosis in human T47D cells at 40 nM incubated for 48 hrs by annexin V FITC and propidium iodide staining based flow cytometry; type: functional, cell-based
Summary of the method: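 Annexin V-FITC/PI double staining with flow-cytometric readout. MDA-MB-231, T-47D, SiHa and HeLa cells were treated with graded concentrations for 48 h. MDA-MB-231 and T-47D were grown in DMEM and SiHa in 1640 medium, each with 10% FBS and 1% penicillin/streptomycin at 37°C under 5% CO2. Early- and late-stage apoptotic fractions were scored.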

Question: For Cc1ccc(NC(=O)C2(C(=O)Nc3ccc(Nc4ncc(F)c(-c5cc(F)c6nc(C)n(C(C)C)c6c5)n4)cc3)CC2)cc1, which Activity (SiHa) is on record?
Answer: Dose-dependent effect

Question: And the inhibition [1]?
Answer: 69%

Question: And the inhibition [2]?
Answer: 0%

Question: What about the inhibition [3] of the same compound?
Answer: 0%

Question: And the inhibition [4]?
Answer: 35%

Question: What about the inhibition [5] of the same compound?
Answer: 81%

Question: And the inhibition [6]?
Answer: 47%

Question: What about the inhibition [7] of the same compound?
Answer: 78%

Question: What about the inhibition [8] of the same compound?
Answer: 21%

Question: And the inhibition [9]?
Answer: 66%

Question: What about the inhibition [10] of the same compound?
Answer: 50%

Question: What about the inhibition [11] of the same compound?
Answer: 45%

Question: What about the inhibition [12] of the same compound?
Answer: 16%

Question: What about the inhibition [13] of the same compound?
Answer: 38%

Question: What about the inhibition [14] of the same compound?
Answer: 12%

Question: And the IC50 [15]?
Answer: 247 nM

Question: What about the inhibition [16] of the same compound?
Answer: 7%

Question: And the inhibition [17]?
Answer: 2%

Question: And the Activity [18]?
Answer: Non-Toxic

Question: What about the Activity [19] of the same compound?
Answer: Non-Toxic

Question: Which Activity (T47D) does the source give for COc1cc2nccc(Oc3ccc(NC(=O)C4(C(=O)Nc5ccc(F)cc5)CC4)cc3)c2cc1OC [CABOZANTINIB] here?
Answer: Active
